Most compounds without a hit are left out; they make up all but 2.3% or so of the library.
TRPC4 act = activators of mouse TRPC4 channel. B-score at 10 µM. HEK293 TRPC4beta/mu-opioid, Fluo4 calcium fluorescence; hits give high values. Q9QUQ5. 0.49% of 310,000 active;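 active means B-score above 5 SD of library B-scores, and initial fluorescence ratio not above library mean plus 5 SD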;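 further: positive B-score marks a calcium rise read as TRPC4 activation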
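Incubation: 45 min room-temperature Fluo4 loading, 110 s read / System: HEK293 cells stably co-expressing mouse TRPC4beta and mu-opioid receptor / Signal: Fluo4 fluorescence, kinetic / Control set: buffer (low) and maximal DAMGO (high) / Measure: integrated baseline-normalised fluorescence ratio, converted to per-well B score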
TRPC4 inh = inhibitors of mouse TRPC4 channel | HEK293 TRPC4beta/mu-opioid, DAMGO-evoked Fluo4 calcium flux; hits give low values | B-score at 10 µM | 0.39% of 300,000 active;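 active means B-score over 3 SD under the library average, no early fluorescence shift, positive overall ratio signal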
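test system = HEK293 cells with stable TRPC4beta plus mu-opioid receptor expression | detection = Fluo4 Ca2+ flux fluorescence | read-out = integrated fluorescence ratio relative to baseline, converted to per-well B score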
TRPC6 act = activators of mouse TRPC6 channel; B-score at 10 µM; 0.13% of 310,000 active; HEK293-TRPC6 membrane potential dye fluorescence; hits give high values; Q61143; AID 2550;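 active means B-score of the integrated fluorescence ratio above library mean plus 3 SD, and starting fluorescence ratio within library mean plus 5 SD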;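 further: higher score means more depolarization so channel activation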
Target sequence (Q61143 whole entry, looked up): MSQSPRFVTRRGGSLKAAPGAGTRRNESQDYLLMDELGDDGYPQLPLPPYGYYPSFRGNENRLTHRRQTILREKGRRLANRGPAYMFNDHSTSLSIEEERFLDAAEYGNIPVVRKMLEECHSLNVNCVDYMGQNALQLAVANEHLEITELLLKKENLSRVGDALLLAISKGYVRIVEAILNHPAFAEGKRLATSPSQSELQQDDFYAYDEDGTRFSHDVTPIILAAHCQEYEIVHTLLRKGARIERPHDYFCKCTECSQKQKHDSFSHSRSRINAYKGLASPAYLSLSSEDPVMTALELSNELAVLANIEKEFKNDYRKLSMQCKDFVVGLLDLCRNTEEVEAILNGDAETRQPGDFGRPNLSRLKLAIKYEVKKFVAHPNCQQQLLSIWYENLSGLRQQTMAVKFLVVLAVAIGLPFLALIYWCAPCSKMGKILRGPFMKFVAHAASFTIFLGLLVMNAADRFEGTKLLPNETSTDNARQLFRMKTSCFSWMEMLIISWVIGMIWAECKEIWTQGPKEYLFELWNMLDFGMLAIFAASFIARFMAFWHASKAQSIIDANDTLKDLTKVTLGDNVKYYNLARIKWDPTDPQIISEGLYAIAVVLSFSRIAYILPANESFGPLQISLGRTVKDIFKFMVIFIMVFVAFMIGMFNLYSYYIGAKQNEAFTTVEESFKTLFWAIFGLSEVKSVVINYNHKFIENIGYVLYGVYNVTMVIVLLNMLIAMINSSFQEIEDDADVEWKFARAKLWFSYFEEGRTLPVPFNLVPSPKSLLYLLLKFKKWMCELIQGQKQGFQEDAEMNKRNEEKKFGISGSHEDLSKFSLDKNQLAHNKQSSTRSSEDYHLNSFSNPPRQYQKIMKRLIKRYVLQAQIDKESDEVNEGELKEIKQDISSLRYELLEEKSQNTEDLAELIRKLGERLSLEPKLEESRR
TRPC4 potent = TRPC4 (mouse) allosteric potentiation; AID 2227; Q9QUQ5; 0.42% of 310,000 active; HEK293 TRPC4beta/mu-opioid, DAMGO EC20, Fluo-4 Ca2+ flux; hits give high values; B-score at 10 µM;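 active means B-score of calcium response area above 5 SD of library B-scores, with initial fluorescence ratio within 5 SD of library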;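 further: B-score of integrated fluorescence ratio over time as area under calcium response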
TRPC6 inhibitor = inhibitors of mouse TRPC6 channel; 1.1% of 310,000 active; Q61143; HEK293-TRPC6, membrane potential dye, ACh-evoked depolarization; hits give low values; AID 2553; B-score at 10 µM;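 active means B-score under library mean minus 3 SD, initial fluorescence not abnormally high, positive integrated signal ratio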;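 further: B-score derived from integrated fluorescence ratio over the kinetic read; more negative B-score means stronger inhibition of depolarization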
TRPC4 sel inh 2 = second check of whether TRPC6 inhibitors also affect mouse TRPC4 | shares compounds with TRPC6 inhibitor | HEK293 TRPC4/MOR, membrane potential dye fluorescence; channel activated by saturating DAMGO dose | inhibition, % at 10 µM | 42% of 920 active | AID 2776;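 active means compounds whose fluorescence signal differed from control wells by over 3 SD, either direction, in both duplicate plates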
TRPC4 spec = mouse TRPC4 off-target activity of TRPC6 inhibitors; shares compounds with TRPC6 inhibitor; HEK293 TRPC4/mu-opioid, membrane potential fluorescence; activity change, negative = inhibition, % at 10 µM; 61% of 920 active;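 active means rise or fall in signal beyond 3 SD of buffer-only wells in both replicate plates, either sign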;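 further: integrated kinetic ratio of fluorescence range over baseline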
HEK293 MPD ctr 2-1 = parental HEK293 nonspecific activity of TRPC6 inhibitors, second screen. shares compounds with TRPC6 inhibitor. parental HEK293 membrane potential dye fluorescence; maximal acetylcholine challenge after compound addition. signal change vs control, % at 10 µM. 31% of 920 active;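 active means membrane potential signal moving either way by over 3 SD of the maximum-effect control, in both duplicate plates, meaning non-specific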
HEK293 MPD ctr-1 = checks TRPC6 inhibitor effects in parental HEK293 cells; parental HEK293 membrane potential dye fluorescence; AID 2780; shares compounds with TRPC6 inhibitor; 60% of 920 active; membrane potential signal change, % at 10 µM;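 active means membrane potential signal shifting up or down by more than 3 SD of buffer-only wells, on both duplicate plates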
HEK293 MPD ctr-2 = counter-screen for TRPC6 modulators: effect in parental HEK293 cells; shares compounds with TRPC6 inhibitor; membrane potential dye fluorescence; membrane potential signal change, % at 10 µM; 51% of 2,400 active;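 active means membrane potential signal moves up or down beyond 5 SD from buffer-only wells, on both duplicate plates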
HEK293 MPD ctr 2-2 = second counter-screen for TRPC6 modulators: effect in parental HEK293 cells | shares compounds with TRPC6 inhibitor | membrane potential dye fluorescence; after compound, maximal acetylcholine stimulation | inhibition, % at 10 µM | 14% of 2,400 active;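 active means membrane potential signal drops by more than 5 SD from the mean control signal, in both duplicate plates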;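 further: plate controls were acetylcholine ECmax control wells for no effect and buffer only wells for full effect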
TRPC4/MOR mod = tests whether TRPC6 modulators also affect mouse TRPC4; shares compounds with TRPC6 inhibitor; HEK293 TRPC4/mu-opioid, membrane potential fluorescence; percent change from control (negative = decrease, positive = increase), % at 10 µM; 69% of 2,400 active;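 active means membrane potential signal moved up or down beyond 5 SD of buffer control wells, in both duplicate plates, actives on both sides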;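 further: plate controls were assay buffer wells for no effect and DAMGO maximal-effect wells for full effect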
TRPC4/MOR inh 2 = mouse TRPC4 off-target activity of TRPC6 modulators, second screen. shares compounds with TRPC6 inhibitor. HEK293 TRPC4/mu-opioid, membrane potential dye fluorescence; stimulated with maximal-effect DAMGO. inhibition, % at 10 µM. 55% of 2,400 active;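 active means drop in membrane potential signal beyond 5 SD of the control wells in both duplicate plates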;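 further: TRPC4 counter screen for TRPC6 hits run under conditions tuned for TRPC6 not TRPC4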
TRPC6 block conf = mouse TRPC6 inhibitor confirmation. shares compounds with TRPC6 inhibitor. HEK293-TRPC6, membrane potential dye, ACh-evoked depolarization. inhibition, % at 10 µM. 43% of 3,300 active;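 active means fluorescence ratio falls more than 5 SD below the full-stimulation control mean, in both duplicate runs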;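 further: integrated fluorescence ratio of peak minus minimum over baseline after agonist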
TRPC6 act conf = mouse TRPC6 activator confirmation; shares compounds with TRPC6 inhibitor; 11% of 2,800 active; AID 488961; HEK293-TRPC6 membrane potential dye fluorescence, FDSS; activation, % at 10 µM;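 active means ratio signal rise beyond 5 SD above unstimulated control wells' mean, seen in both duplicate runs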;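 further: plate controls were buffer EC0 wells for no effect and acetylcholine ECmax response for full effect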
Numbers without * were called inactive; i = inactive; . = no result given.

SMILES | TRPC4 act | TRPC4 inh | TRPC6 act | TRPC4 potent | TRPC6 inhibitor | HEK293 MPD ctr-2 | HEK293 MPD ctr 2-2 | TRPC4/MOR mod | TRPC4/MOR inh 2 | TRPC6 block conf | TRPC6 act conf | others
Cc1nc2c(C)cccc2c2c1CCN2c1ccccc1F | i | i | i | i | -5.8* | -143%* | i | -20%* | 58%* | 50%* | i
N=c1c2c3c(sc2ncn1CCN1CCOCC1)CCCCC3 | i | i | i | i | i | . | . | . | . | . | .
COCCC(=O)N1CCCC(CCC(=O)NCc2ccc(F)c(F)c2)C1 (stereo not given) | i | i | i | i | i | . | . | . | . | . | .
CCC(C(=O)NC1CCCCC1)n1c(SCc2ccccc2F)nc2ccncc21 (stereo not given) | i | i | i | i | -5.2* | i | i | i | i | i | i
CC(C)(O)C#Cc1ccc(CN2CCN(C3CCCCC3)C(CCO)C2)s1 (stereo not given) | i | i | i | i | -7.4* | . | . | . | . | i | i | TRPC4 sel inh 2=i;TRPC4 spec=i;HEK293 MPD ctr 2-1=i;HEK293 MPD ctr-1=i
CC1CC(C)CN(S(=O)(=O)c2cc3c4c(c2)CCC(=O)N4CCC3)C1 (stereo not given) | i | i | i | i | i | . | . | . | . | . | .
COc1ccc(N2CCN(C(=O)c3ccccc3F)CC2)c([N+](=O)[O-])c1 | i | i | i | i | i | . | . | . | . | . | .
CCc1ccc(S(=O)(=O)/N=C2\C=C(Nc3ccc(C(=O)O)cc3)C(=O)c3ccccc32)cc1 | i | i | i | i | -6.9* | -120%* | i | -26%* | 68%* | 36%* | i
O=C(C1CCN(CCCc2ccccc2)CC1)N(CCc1ccccc1)Cc1ccccc1 | i | i | i | i | -5.5* | 110%* | i | i | 86%* | 68%* | .
CCOC(=O)c1sc(NC(=O)c2cc(-c3ccc(C)cc3)nc3ccccc23)c(C#N)c1C | i | i | i | i | i | . | . | . | . | . | .
Cc1ccccc1NC(=O)CSc1nc2ccccc2c(=O)n1CC1CCCO1 (stereo not given) | i | i | i | i | i | . | . | . | . | . | .
CC(Sc1ccc(Cl)cc1)C(=O)NCC(c1ccco1)N1CCCCC1 (stereo not given) | i | i | i | i | i | . | . | . | . | . | .
COc1cc(C(=O)N2CCc3ccccc32)c([N+](=O)[O-])cc1OC | i | i | i | i | i | . | . | . | . | . | .
CCCCCNc1nc2sc3c(c2c(=O)n1-c1cccc(Cl)c1)CCN(C)C3 | i | i | i | i | -5.5* | i | i | i | 68%* | 45%* | i
N=C1c2ccccc2CN1c1ccc(N2CCOCC2)c(S(=O)(=O)Nc2ccc(Cl)cc2)c1 | i | i | i | i | -7.4* | . | . | . | . | i | i | TRPC4 sel inh 2=36%*;TRPC4 spec=-13%*;HEK293 MPD ctr 2-1=i;HEK293 MPD ctr-1=i
O=C(NNS(=O)(=O)c1ccc2ccccc2c1)C1CCN(Cc2ccccc2)CC1 | i | i | i | i | -18* | . | . | . | . | 83%* | . | TRPC4 sel inh 2=i;TRPC4 spec=4.8%*;HEK293 MPD ctr 2-1=0.0%*;HEK293 MPD ctr-1=5.2%*
c1ccc(CCCN2CCN(c3ccccc3)CC2)cc1 | i | i | i | i | i | . | . | . | . | . | .
O=C(Cc1ccccc1)NN1C(=O)C2C(C1=O)C1C=CC2C12CC2 (stereo not given) | i | i | i | i | i | . | . | . | . | . | .
O=C(CCc1ccccc1)c1c(O)cc(O)cc1O | i | i | i | i | -5.6* | -84%* | i | -20%* | 74%* | 50%* | i
Cc1ccc(Cl)cc1N1CCN(CC(=O)Nc2ccc(CN3CCCCC3)cc2)CC1 | i | i | i | i | -5.5* | 152%* | i | 19%* | 76%* | 44%* | .
O=C1CC(c2ccco2)CC(O)=C1C=NCCN1CCNCC1 (stereo not given) | i | i | i | i | -8.7* | . | . | . | . | i | i | TRPC4 sel inh 2=i;TRPC4 spec=i;HEK293 MPD ctr 2-1=i;HEK293 MPD ctr-1=i
Cc1nn(-c2ccc([N+](=O)[O-])cc2)c2c1C(c1ccc(OC(F)F)cc1)N1C(=N2)C(=O)Nc2ccccc21 (stereo not given) | i | i | i | i | i | . | . | . | . | . | .
CC1CCN(CC(=O)Nc2cccc(C(=O)Nc3cccc(C(F)(F)F)c3)c2)CC1 | i | i | i | i | i | . | . | . | . | . | .
O=C(CNCc1ccccc1)Nc1cccc(Cl)c1Cl | i | i | i | i | -6.2* | i | i | 14%* | 41%* | i | .
Cc1ccc([N+](=O)[O-])cc1N=Nc1c(C)[nH]n(C(N)=S)c1=O | i | i | i | i | i | . | . | . | . | . | .
CCN(CC)CCN(C(=O)C1=COCCO1)c1nc2cc3c(cc2s1)OCO3 | i | i | i | i | -6.8* | . | . | . | . | i | i | TRPC4 sel inh 2=52%*;TRPC4 spec=-22%*;HEK293 MPD ctr 2-1=i;HEK293 MPD ctr-1=-184%*
CC(O)CNCCNCc1c(OCc2ccccc2)ccc2ccccc12 (stereo not given) | i | i | i | i | -7.9* | . | . | . | . | 66%* | i | TRPC4 sel inh 2=28%*;TRPC4 spec=-9.5%*;HEK293 MPD ctr 2-1=i;HEK293 MPD ctr-1=i

Assay outcomes as filed in PubChem.
